Measurements of several laboratories.
Lines come from different studies, so protocols differ.
CDK17: Cyclin-dependent kinase 17 (CDK17, Homo sapiens, UniProt Q00537)
CDK17 with cyclin Y: Cyclin-dependent kinase 17, with cyclin Y (CDK17, Homo sapiens, UniProt Q00537)

Nc1ncnc2occ(-c3ccc(NC(=O)Nc4cc(C(F)(F)F)ccc4F)cc3)c12 — remaining signal (CDK17; cell-free assay, inhibitor; 20 µM): 0.4%
O=C(Nc1cnn(-c2csc(C(=O)NC3COC3)c2)c1)Nc1ccccc1Cl — remaining activity (CDK17 with cyclin Y; enzyme activity, inhibitor; 5 µM): 106%
c1ccc(CNc2nc(N3CCOc4ccccc43)nc3c2CCCC3)cc1 — inhibition (CDK17; target engagement in cells, inhibitor, chemoproteomics; 20 mM): -12.4%
CN(CCCC(F)(F)F)c1nccc(-c2cnn3ncccc23)n1 — remaining binding (CDK17; binding; 1 µM): 90%
C[C@@H](c1cccc(C#N)c1)n1cc(Cl)cc(C(N)=O)c1=N — remaining binding (CDK17; cell-free assay, competition with immobilised ligand; 1 µM): 84%
Cn1c2c(Cl)c(Cl)ccc2c2cc(N)[nH]c(=O)c21 — ΔTm (CDK17; thermal stability, DSF; 10 µM): 0.6 °C
CCCCNc1ncc2c(-c3ccc(F)cc3)nn(C[C@H]3CC[C@H](N)CC3)c2n1 — inhibition (CDK17; target engagement in cells, inhibitor, chemoproteomics; 20 mM): 41.7%
Cn1c2c(c3ccccc31)C(C#N)C(C)(C)NC2=O (stereo not shown) — ΔTm (CDK17; thermal stability, DSF; 10 µM): 0 °C
O=C(N[C@H]1CCCCC/C=C\C2C[C@@]2(C(=O)O)NC(=O)[C@@H]2C[C@@H](Oc3ccncc3)CN2C1=O)OC1CCCC1 (stereo partly shown) — remaining binding (CDK17; binding, competition with immobilised ligand; 1 µM): 89%
CCN1CCC2(CC1)NC(=O)c1c(c3ccc(Cl)c(Cl)c3n1C)C2C#N (racemic) — ΔTm (CDK17; thermal stability, DSF; 10 µM): 0 °C
COc1ccc2cc(OCC3(C(=O)O)CN(C(=O)c4ccc(F)cc4)C3)ccc2c1 — remaining binding (CDK17; cell-free assay, competition with immobilised ligand; 1 µM): 100%
Cn1c2c(c3ccc(Cl)c(Cl)c31)C(C#N)C(C)(C)NC2=O (stereo not shown) — ΔTm (CDK17; thermal stability, DSF; 10 µM): 1.1 °C
O=C(Nc1cnn(-c2csc(C(=O)NC3COC3)c2)c1)Nc1c(F)cccc1Cl — remaining activity (CDK17 with cyclin Y; enzyme activity, inhibitor; 5 µM): 96%
